Activity calls are given as the source filed them. The rule behind the calls is not given here.
Tests used:
[1] = target: Sphingosine 1-phosphate receptor 1 (Homo sapiens, UniProt P21453); test: Antagonist activity against human S1P1 receptor expressed in human U2OS cells co-expressing GFP assessed as inhibition of S1P-induced receptor translocation; assay type: cell-based
Procedure, shortened: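 Cellular S1P1 translocation (internalization) assay with antagonist; EC50 reported as mean of at least three separate determinations ± standard deviation.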

[2] = Intrinsic clearance in human liver microsomes pre-incubated at 37 degC for 5 mins before NADPH addition by LCMS/MS method; assay type: ADME; conditions: read-out: CLH
[3] = target: T1, Nuclear receptor subfamily 1 group I member 2 (Homo sapiens, UniProt O75469); test: Activation of human PXR expressed in human HepG2 cells co-expressing CYP3A4 assessed as CYP3A4 activation at 10 uM by luciferase reporter gene assay relative to rifampicin; assay type: ADME, cell-based; conditions: hepg2, 10 µM
T1 sequence (O75469 whole entry): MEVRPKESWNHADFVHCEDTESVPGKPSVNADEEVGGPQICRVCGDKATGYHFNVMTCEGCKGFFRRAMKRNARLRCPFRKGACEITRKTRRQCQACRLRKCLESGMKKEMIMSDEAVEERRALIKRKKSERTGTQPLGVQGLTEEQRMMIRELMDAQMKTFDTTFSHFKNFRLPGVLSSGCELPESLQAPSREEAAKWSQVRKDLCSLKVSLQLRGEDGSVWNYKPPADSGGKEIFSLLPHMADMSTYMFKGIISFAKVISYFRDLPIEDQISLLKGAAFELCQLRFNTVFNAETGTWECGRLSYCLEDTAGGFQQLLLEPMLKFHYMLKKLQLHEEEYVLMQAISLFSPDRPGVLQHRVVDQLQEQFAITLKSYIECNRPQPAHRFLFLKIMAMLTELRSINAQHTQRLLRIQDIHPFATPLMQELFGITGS
Procedure, shortened: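 Single-concentration PXR reporter gene screen, compound at 10 μM; activation expressed as a percentage of the response to rifampicin, also at 10 μM.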

Cytochrome P450 3A5 [4] = target: T2, Cytochrome P450 3A5 (Homo sapiens, UniProt P20815); test: Induction of CYP3A5 activation in human hepatocytes at 10 uM incubated for 48 hrs using testosterone substrate relative to rifampicin; assay type: ADME, cell-based, Hepatocyte
Procedure, shortened: (§1)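 Human hepatocyte CYP3A induction, testosterone probe with 6-β-hydroxytestosterone as marker; activity expressed as % of the rifampicin response; hepatocytes from two donors tested.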

Cytochrome P450 3A4 [5] = target: T3, Cytochrome P450 3A4 (Homo sapiens, UniProt P08684); test: Induction of CYP3A4 activation in human hepatocytes at 10 uM incubated for 48 hrs using testosterone substrate relative to rifampicin; assay type: ADME, cell-based, Hepatocyte; procedure, shortened: as §1
[6] = Lipophilicity, log D of the compound at pH 7.4; assay type: physicochemical; conditions: buffer
[7] = target: Sphingosine 1-phosphate receptor 1 (Mus musculus) (UniProt O08530); test: Antagonist activity against mouse S1P1 receptor expressed in human U2OS cells co-expressing GFP assessed as inhibition of S1P-induced receptor translocation; assay type: cell-based
Cytochrome P450 3A5 [8] = target: T2, Cytochrome P450 3A5; test: Inhibition of CYP3A5 in human liver microsomes incubated for 5 mins in presence of NADPH and specific substrates by LC/MS/MS method; assay type: ADME
Cytochrome P450 3A4 [9] = target: T3, Cytochrome P450 3A4; test: Inhibition of CYP3A4 in human liver microsomes incubated for 5 mins in presence of NADPH and specific substrates by LC/MS/MS method; assay type: ADME
Cytochrome P450 2D6 = Cytochrome P450 2D6 (Homo sapiens, UniProt P10635); test: Inhibition of CYP2D6 in human liver microsomes incubated for 5 mins in presence of NADPH and specific substrates by LC/MS/MS method; assay type: ADME
Cytochrome P450 2C19 = Cytochrome P450 2C19 (Homo sapiens, UniProt P33261); test: Inhibition of CYP2C19 in human liver microsomes incubated for 5 mins in presence of NADPH and specific substrates by LC/MS/MS method; assay type: ADME
Sequence of Cytochrome P450 2C19 (P33261 whole entry): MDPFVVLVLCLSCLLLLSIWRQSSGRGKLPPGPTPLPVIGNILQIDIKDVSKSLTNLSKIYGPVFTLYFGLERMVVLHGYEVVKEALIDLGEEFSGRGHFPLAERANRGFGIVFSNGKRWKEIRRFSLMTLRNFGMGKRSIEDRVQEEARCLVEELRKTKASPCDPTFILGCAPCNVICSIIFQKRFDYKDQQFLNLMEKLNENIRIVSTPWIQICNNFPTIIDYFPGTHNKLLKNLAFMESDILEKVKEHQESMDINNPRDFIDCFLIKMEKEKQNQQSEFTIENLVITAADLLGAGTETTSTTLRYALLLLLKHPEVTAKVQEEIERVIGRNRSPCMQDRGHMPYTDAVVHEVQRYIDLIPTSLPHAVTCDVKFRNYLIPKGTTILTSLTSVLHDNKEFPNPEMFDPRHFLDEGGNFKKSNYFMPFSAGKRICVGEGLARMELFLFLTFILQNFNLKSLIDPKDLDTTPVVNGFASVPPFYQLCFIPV

T3 sequence (P08684 whole entry): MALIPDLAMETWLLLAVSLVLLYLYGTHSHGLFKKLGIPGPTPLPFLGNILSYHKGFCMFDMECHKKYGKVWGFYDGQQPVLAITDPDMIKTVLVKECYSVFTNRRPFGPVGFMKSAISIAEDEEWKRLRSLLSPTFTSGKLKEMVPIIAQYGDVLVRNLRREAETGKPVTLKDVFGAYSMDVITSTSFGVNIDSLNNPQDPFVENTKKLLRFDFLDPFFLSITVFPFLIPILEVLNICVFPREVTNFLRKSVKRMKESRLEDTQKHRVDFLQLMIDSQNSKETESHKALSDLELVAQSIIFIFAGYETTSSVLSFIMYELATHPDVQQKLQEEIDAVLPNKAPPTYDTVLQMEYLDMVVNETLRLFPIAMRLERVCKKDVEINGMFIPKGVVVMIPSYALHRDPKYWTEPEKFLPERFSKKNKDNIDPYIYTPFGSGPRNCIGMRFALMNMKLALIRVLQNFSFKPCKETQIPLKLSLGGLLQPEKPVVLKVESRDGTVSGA
T2 sequence (P20815 whole entry): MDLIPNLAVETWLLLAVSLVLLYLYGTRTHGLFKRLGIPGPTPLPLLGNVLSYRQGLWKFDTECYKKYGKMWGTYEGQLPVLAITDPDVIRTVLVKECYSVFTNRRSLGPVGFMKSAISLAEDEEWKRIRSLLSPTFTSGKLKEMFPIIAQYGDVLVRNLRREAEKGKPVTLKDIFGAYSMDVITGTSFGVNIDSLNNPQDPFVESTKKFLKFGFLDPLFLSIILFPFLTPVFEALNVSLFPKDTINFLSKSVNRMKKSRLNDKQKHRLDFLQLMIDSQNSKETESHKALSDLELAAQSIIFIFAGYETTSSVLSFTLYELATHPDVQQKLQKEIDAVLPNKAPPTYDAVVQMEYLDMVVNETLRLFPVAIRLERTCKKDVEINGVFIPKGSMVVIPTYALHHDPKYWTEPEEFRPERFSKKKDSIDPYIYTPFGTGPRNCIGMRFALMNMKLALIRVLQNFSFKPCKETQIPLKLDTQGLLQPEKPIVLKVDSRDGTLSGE
Sequence of Sphingosine 1-phosphate receptor 1 (P21453 whole entry): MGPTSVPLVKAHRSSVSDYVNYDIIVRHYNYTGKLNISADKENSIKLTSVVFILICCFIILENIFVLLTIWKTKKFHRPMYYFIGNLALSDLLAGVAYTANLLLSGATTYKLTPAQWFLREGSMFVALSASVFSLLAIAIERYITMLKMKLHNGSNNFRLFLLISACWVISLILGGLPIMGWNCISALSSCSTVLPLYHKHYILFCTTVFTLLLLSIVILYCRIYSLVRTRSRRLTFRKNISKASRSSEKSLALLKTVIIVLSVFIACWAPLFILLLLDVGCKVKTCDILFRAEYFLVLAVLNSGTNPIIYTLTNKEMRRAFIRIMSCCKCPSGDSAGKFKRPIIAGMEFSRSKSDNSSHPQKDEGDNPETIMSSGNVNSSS
Sequence of Sphingosine 1-phosphate receptor 1 (Mus musculus) (O08530 whole entry): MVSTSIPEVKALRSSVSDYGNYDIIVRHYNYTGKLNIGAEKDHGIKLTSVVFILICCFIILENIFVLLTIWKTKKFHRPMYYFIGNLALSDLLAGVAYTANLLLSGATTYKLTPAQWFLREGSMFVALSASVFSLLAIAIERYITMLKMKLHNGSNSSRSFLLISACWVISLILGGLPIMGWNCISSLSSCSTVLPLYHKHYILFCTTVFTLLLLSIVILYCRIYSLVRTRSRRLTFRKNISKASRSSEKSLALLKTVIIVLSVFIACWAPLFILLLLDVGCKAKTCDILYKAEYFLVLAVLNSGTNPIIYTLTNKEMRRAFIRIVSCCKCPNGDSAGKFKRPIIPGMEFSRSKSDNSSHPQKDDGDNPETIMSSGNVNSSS
Sequence of Cytochrome P450 2D6 (P10635 whole entry): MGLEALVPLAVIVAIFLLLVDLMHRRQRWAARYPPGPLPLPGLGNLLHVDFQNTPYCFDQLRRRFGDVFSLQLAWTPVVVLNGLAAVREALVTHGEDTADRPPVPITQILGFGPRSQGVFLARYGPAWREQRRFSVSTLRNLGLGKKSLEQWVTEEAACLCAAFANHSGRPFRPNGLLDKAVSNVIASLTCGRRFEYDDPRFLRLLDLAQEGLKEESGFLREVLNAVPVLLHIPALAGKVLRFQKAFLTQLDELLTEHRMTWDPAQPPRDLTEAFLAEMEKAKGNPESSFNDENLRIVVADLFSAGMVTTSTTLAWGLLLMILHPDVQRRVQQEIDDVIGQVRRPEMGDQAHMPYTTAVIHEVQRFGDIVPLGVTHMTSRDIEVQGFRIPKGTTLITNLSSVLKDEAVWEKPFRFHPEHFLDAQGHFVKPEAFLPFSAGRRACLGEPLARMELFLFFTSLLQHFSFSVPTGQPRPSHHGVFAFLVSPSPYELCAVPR

Row | Structure (SMILES) | EC50 [1] | microsomal CLint [2] | also measured
1 | CCn1c([C@@H](C)NS(=O)(=O)c2ccc(Cl)cc2)nc2cc(C(N)=O)ccc21 | 190 nM | < 5 µL/min/mg | 
2 | CCn1c([C@@H](C)NS(=O)(=O)c2ccc(C)cc2)nc2ccc(C(F)(F)F)cc21 | 24 nM | > 100 µL/min/mg | 
3 | CCn1c([C@@H](C)NS(=O)(=O)c2cnc(C)n2C)nc2ccc(C(F)(F)F)cc21 | 650 nM | 58 µL/min/mg | 
4 | CCn1c(C(C)NS(=O)(=O)c2ccc(Cl)cc2)nc2ccncc21 (stereo not drawn) | 1170 nM | 93 µL/min/mg | 
5 | CCn1c([C@@H](C)NS(=O)(=O)c2ccc(C#N)cc2)nc2cnc(C3CC3)cc21 | 6 nM |  | Activity [3]: 27%; Activity (Cytochrome P450 3A5 [4]): < 40%; Activity (Cytochrome P450 3A4 [5]): < 40%; logD [6]: 1.9
6 | CCn1c([C@@H](C)NS(=O)(=O)c2ccc(CC(C)C)cc2)nc2ccc(C(F)(F)F)cc21 | 1800 nM | > 100 µL/min/mg | 
7 | CCn1c([C@@H](C)NS(=O)(=O)c2cnn(C(C)C)c2C)nc2ccc(C(F)(F)F)cc21 | 1100 nM | > 100 µL/min/mg | 
8 | CCCn1ncc(S(=O)(=O)N[C@H](C)c2nc3ccc(C(F)(F)F)cc3n2CC)c1C | 800 nM | > 100 µL/min/mg | 
9 | CCn1c([C@@H](C)NS(=O)(=O)c2ccc(C#N)cc2)nc2cnccc21 | 34 nM |  | Activity [3]: 14%; Activity (Cytochrome P450 3A5 [4]): < 40%; Activity (Cytochrome P450 3A4 [5]): < 40%
10 | CCn1c([C@@H](C)NS(=O)(=O)C2CCCC2)nc2ccc(C(F)(F)F)cc21 | 1800 nM |  | 
11 | CCn1c([C@@H](C)NS(=O)(=O)c2ccc(Cl)cc2)nc2ccc(S(C)(=O)=O)cc21 | 1840 nM | < 5 µL/min/mg | 
12 | CCn1c([C@@H](C)NS(=O)(=O)c2ccc(F)cc2)nc2ccc(C(F)(F)F)cc21 | 7 nM | 26 µL/min/mg | inhibition [7]: Active
13 | CCCn1cc(S(=O)(=O)N[C@H](C)c2nc3ccc(C(F)(F)F)cc3n2CC)c(C)n1 | 420 nM | > 100 µL/min/mg | 
14 | CCn1c([C@@H](C)NS(=O)(=O)c2ccc(Cl)cc2)nc2ccc(OC)cc21 | 9 nM | > 100 µL/min/mg | 
15 | CCn1c([C@@H](C)NS(=O)(=O)c2ccc(Cl)cc2)nc2cc(N3CCOCC3)ccc21 | 2420 nM | 45 µL/min/mg | 
16 | CCn1c(C(C)NS(=O)(=O)c2ccc(Cl)cc2)nc2cccnc21 (stereo not drawn) | 2340 nM | 94 µL/min/mg | 
17 | CCn1c([C@@H](C)NS(=O)(=O)c2cn(C)nc2C)nc2ccc(C(F)(F)F)cc21 | 1000 nM | 28 µL/min/mg | 
18 | CCn1c([C@@H](C)NS(=O)(=O)c2ccc(Cl)cc2)nc2cccc(Cl)c21 | 800 nM | > 100 µL/min/mg | 
19 | CCn1c([C@@H](C)NS(=O)(=O)c2cn(C)c(C)n2)nc2ccc(C(F)(F)F)cc21 | 4000 nM | 43 µL/min/mg | 
20 | CCn1c([C@@H](C)NS(=O)(=O)c2cnc(NC(C)=O)s2)nc2ccc(C(F)(F)F)cc21 | 2200 nM | 15 µL/min/mg | 
21 | CCn1ncc(S(=O)(=O)N[C@H](C)c2nc3ccc(C(F)(F)F)cc3n2CC)c1C | 430 nM | > 100 µL/min/mg | 

Row | Structure (SMILES) | EC50 [1] | microsomal CLint [2] | also measured
22 | CCn1c([C@@H](C)NS(=O)(=O)c2ccc(NC(C)=O)c(C)c2)nc2ccc(C(F)(F)F)cc21 | 12400 nM | > 100 µL/min/mg | 
23 | CCn1cc(S(=O)(=O)N[C@H](C)c2nc3ccc(C(F)(F)F)cc3n2CC)cn1 | 590 nM | 95 µL/min/mg | 
24 | CCn1c([C@@H](C)NS(=O)(=O)c2ccc(Cl)cc2)nc2cc(CO)ccc21 | 180 nM | 88 µL/min/mg | 
25 | CCn1c([C@@H](C)NS(=O)(=O)c2ccc(C#N)cc2)nc2cnc(C(F)(F)F)cc21 | 3 nM |  | Activity [3]: 32%; Activity (Cytochrome P450 3A5 [4]): < 40%; Activity (Cytochrome P450 3A4 [5]): < 40%; logD [6]: 1.6
26 | CCn1c([C@@H](C)NS(=O)(=O)c2ccc(Cl)cc2)nc2ccc(CO)cc21 | 5 nM | 84 µL/min/mg | 
27 | CCn1c([C@@H](C)NS(=O)(=O)c2ccc(C#N)cc2)nc2ccc(C(F)(F)F)cc21 | 12 nM | 34 µL/min/mg | 
28 | CCn1c([C@@H](C)NS(=O)(=O)c2ccccn2)nc2ccc(C(F)(F)F)cc21 | 9200 nM | < 3 µL/min/mg | 
29 | CCn1c([C@@H](C)NS(=O)(=O)c2cccc(Cl)c2)nc2ccc(C(F)(F)F)cc21 | 27 nM | > 100 µL/min/mg | 
30 | CCn1c([C@@H](C)NS(=O)(=O)c2ccc(Cl)cc2)nc2ccc(CN(C)C)cc21 | 23500 nM | 30 µL/min/mg | 
31 | CCn1c([C@@H](C)NS(=O)(=O)c2ccc(C#N)nc2)nc2cnc(OC)cc21 | 28 nM |  | Activity [3]: 11%; Activity (Cytochrome P450 3A5 [4]): < 40%; Activity (Cytochrome P450 3A4 [5]): < 40%; logD [6]: 1
32 | CCn1c([C@@H](C)NS(=O)(=O)c2ccc(Cl)cc2)nc2cc(F)c(Cl)cc21 | 1 nM | > 100 µL/min/mg | 
33 | CCn1c([C@@H](C)NS(=O)(=O)c2cccnc2)nc2ccc(C(F)(F)F)cc21 | 30 nM | > 100 µL/min/mg | IC50 (Cytochrome P450 3A5 [8]): 830 nM; IC50 (Cytochrome P450 3A4 [9]): 830 nM
34 | CCn1c([C@@H](C)NS(=O)(=O)c2cccc(C#N)c2)nc2ccc(C(F)(F)F)cc21 | 57 nM | > 100 µL/min/mg | 
35 | CCn1c(C(C)NS(=O)(=O)c2ccc(Cl)cc2)nc2ncccc21 (stereo not drawn) | 310 nM | 15 µL/min/mg | 
36 | CCn1c(C(C)NS(=O)(=O)c2ccc(Cl)cc2)nc2cnccc21 (stereo not drawn) | 210 nM | 35 µL/min/mg | IC50 (Cytochrome P450 2D6): 230 nM; IC50 (Cytochrome P450 2C19): 910 nM
37 | CCn1c([C@@H](C)NS(=O)(=O)c2ccccc2)nc2ccc(C(F)(F)F)cc21 | 8 nM | 14 µL/min/mg | 
38 | CCn1c([C@@H](C)NS(=O)(=O)c2ccc(C#N)cc2)nc2cnc(OC)cc21 | 9 nM |  | Activity [3]: 18%; Activity (Cytochrome P450 3A5 [4]): < 40%; Activity (Cytochrome P450 3A4 [5]): < 40%; logD [6]: 1.4
39 | CCn1c([C@@H](C)NS(=O)(=O)c2ccncc2)nc2ccc(C(F)(F)F)cc21 | 26 nM | 45 µL/min/mg | IC50 (Cytochrome P450 2C19): 40 nM
40 | CCn1c([C@@H](C)NS(=O)(=O)c2ccc(Cl)cc2)nc2cc(C#N)ccc21 | 130 nM | 71 µL/min/mg | 
41 | CCn1c([C@@H](C)NS(=O)(=O)c2c(F)cc(F)cc2F)nc2ccc(C(F)(F)F)cc21 | 240 nM | 19 µL/min/mg | 
42 | CCn1c([C@@H](C)NS(=O)(=O)C2CC2)nc2ccc(C(F)(F)F)cc21 | 9000 nM | < 3 µL/min/mg | 
